{"source": "ChEMBL document CHEMBL1127445", "about": "“Structure-activity study of 5-substituted 1-carbobenzoxy-2-iminohydantoins as potential anticonvulsant agents” (J Med Chem, 1994)", "key": {"Mus musculus [1]": {"organism": "Mus musculus", "test": "Tested for the ability to protect against maximal electroshock seizure test", "format": "functional", "in_short": "(§1)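 Adult male Swiss Webster mice (20–25 g) received drug ip (10 mL/kg) in normal saline or as a 1% CMC suspension. At least three dose groups of 4–8 mice were used, tested at 0.5 h. Maximal electroshock used a 50 mA current. ED50 is in mg/kg; time of peak effect was not determined; doses went up to 300 mg/kg.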"}, "Mus musculus [2]": {"system": "Mus musculus", "test": "Tested for the ability to protect against subcutaneous pentylenetetrazole seizure test", "format": "functional", "settings": "sc", "in_short": "(§2)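 Male Swiss Webster mice (20–25 g) were dosed ip (10 mL/kg; saline or 1% CMC suspension), with ≥3 groups of 4–8 mice. At 0.5 h, pentylenetetrazole 85 mg/kg was given sc into the neck fold, and mice were watched for 30 min. Protection meant absence of clonic spasms lasting ≥5 s. ED50 is in mg/kg; doses went up to 300 mg/kg.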"}, "Mus musculus [3]": {"system": "Mus musculus", "test": "Tested for the ability to protect against maximal electroshock seizure test; NA= Not active up to 300 mg/kg", "format": "functional, organism-based", "parameters": "dose 300 mg/kg", "in_short": "as §1"}, "Mus musculus [4]": {"system": "Mus musculus", "test": "Tested for the ability to protect against subcutaneous pentylenetetrazole seizure test; NA= Not active up to 300 mg/kg", "format": "functional, organism-based", "parameters": "dose 300 mg/kg", "in_short": "as §2"}, "Mus musculus [5]": {"system": "Mus musculus", "test": "Tested for the ability to protect against subcutaneous pentylenetetrazole seizure test; Previously tested", "format": "functional", "settings": "sc"}, "[6]": {"test": "Protective index is the ratio between TD50 and ED50 values in subcutaneous pentylenetetrazole seizure test (scMET)", "format": "functional", "in_short": "(§3)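 Phase II quantification in mice was run by the NIH ADD Program. Compounds were given ip, and ED50 (mg/kg) was read at the time of peak effect. The protective index is TD50 (rotorod ataxia) divided by ED50 in the MES or scMET test.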"}, "[7]": {"test": "Protective index is the ratio between TD50 and ED50 values in maximal electroshock seizure test (MES)", "format": "functional", "in_short": "as §3"}, "Mus musculus [8]": {"system": "Mus musculus", "test": "Intraperitoneal anticonvulsant activity in the maximal electroshock seizure test expressed as median effective dose in phase II trial in mice", "settings": "ip"}, "Mus musculus [9]": {"system": "Mus musculus", "test": "Anticonvulsant activity of the substance upon subcutaneous administration in pentylenetetrazole seizure test in mice; NA= Not active", "format": "functional, organism-based"}, "Mus musculus [10]": {"system": "Mus musculus", "test": "Tested for the ability to protect against maximal electroshock seizure test; Activity at 300 mg/kg, but ED50 cannot be estimated", "format": "functional, organism-based", "parameters": "dose 300 mg/kg", "in_short": "as §1"}, "Mus musculus [11]": {"system": "Mus musculus", "test": "Anticonvulsant activity in the in the subcutaneous pentylenetetrazole seizure test in the mice", "format": "functional", "settings": "sc", "in_short": "as §3"}, "[12]": {"test": "Tested for median toxic dose in rotarod ataxia test for neurological toxicity in mice", "format": "organism-based", "settings": "mouse, in vivo", "in_short": "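Neurotoxicity was measured in mice by the NIH ADD Program using the rotorod ataxia test. Drug was given ip, and the median toxic dose (mg/kg) was measured at the time of peak deficit.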"}, "Mus musculus [13]": {"system": "Mus musculus", "test": "Tested for the ability to protect against subcutaneous pentylenetetrazole seizure test; Activity at 300 mg/kg but ED50 can not be estimated", "format": "functional, organism-based", "parameters": "dose 300 mg/kg", "in_short": "as §2"}, "Mus musculus [14]": {"system": "Mus musculus", "test": "Anticonvulsant activity of the substance upon subcutaneous administration in pentylenetetrazole seizure test in mice", "format": "functional", "settings": "ip, in the assay text read “upon intraperitoneal administration” for “upon subcutaneous administration”", "in_short": "as §3"}, "Mus musculus [15]": {"system": "Mus musculus", "test": "Tested for the ability to protect against subcutaneous pentylenetetrazole seizure test; Activity at 300 mg/kg but ED50 cannot be estimated", "format": "functional, organism-based", "parameters": "dose 300 mg/kg", "in_short": "as §2"}}, "note": "The source made the active and inactive calls. No cut-off for these calls is given here.", "data": [{"compound": "CCC(C)[C@H]1C(=O)N=C(N)N1C(=O)OCc1ccccc1", "note": "(stereo partly drawn)", "values": [{"measurement": "ED50", "setting": "Mus musculus [1]", "value": 74.4, "unit": "mg/kg"}, {"measurement": "ED50", "setting": "Mus musculus [2]", "value": 176, "unit": "mg/kg"}]}, {"compound": "NC1=NC(=O)[C@H](CSCc2ccccc2)N1C(=O)OCc1ccccc1", "values": [{"measurement": "ED50", "setting": "Mus musculus [3]", "value": "inactive"}, {"measurement": "ED50", "setting": "Mus musculus [4]", "value": "inactive"}]}, {"compound": "CC(C)C[C@H]1C(=O)N=C(N)N1C(=O)OCc1ccccc1", "values": [{"measurement": "ED50", "setting": "Mus musculus [5]", "value": 141, "unit": "mg/kg"}, {"measurement": "PI", "setting": "[6]", "value": 2.5}, {"measurement": "PI", "setting": "[7]", "value": 3.5}, {"measurement": "ED50", "setting": "Mus musculus [8]", "value": 98.6, "unit": "mg/kg"}]}, {"compound": "O=C1NC(=O)C(c2ccccc2)(c2ccccc2)N1", "values": [{"measurement": "ED50", "setting": "Mus musculus [9]", "value": "inactive"}]}, {"compound": "NC1=NC(=O)CN1C(=O)OCc1ccccc1", "values": [{"measurement": "ED50", "setting": "Mus musculus [10]", "value": "Activity"}, {"measurement": "ED50", "setting": "Mus musculus [4]", "value": "inactive"}]}, {"compound": "CC[C@H]1C(=O)N=C(N)N1C(=O)OCc1ccccc1", "values": [{"measurement": "ED50", "setting": "Mus musculus [1]", "value": 69.2, "unit": "mg/kg"}, {"measurement": "ED50", "setting": "Mus musculus [2]", "value": 223, "unit": "mg/kg"}, {"measurement": "ED50", "setting": "Mus musculus [11]", "value": "< 500", "unit": "mg/kg"}, {"measurement": "TD50", "setting": "[12]", "value": "< 500", "unit": "mg/kg"}, {"measurement": "ED50", "setting": "Mus musculus [8]", "value": 99.5, "unit": "mg/kg"}]}, {"compound": "CC1(C)C(=O)N=C(N)N1C(=O)OCc1ccccc1", "values": [{"measurement": "ED50", "setting": "Mus musculus [1]", "value": 228, "unit": "mg/kg"}, {"measurement": "ED50", "setting": "Mus musculus [4]", "value": "inactive"}]}, {"compound": "NC1=NC(=O)[C@H](Cc2ccccc2)N1C(=O)OCc1ccccc1", "values": [{"measurement": "ED50", "setting": "Mus musculus [3]", "value": "inactive"}, {"measurement": "ED50", "setting": "Mus musculus [5]", "value": "> 1000", "unit": "mg/kg"}]}, {"compound": "NC(=O)CC[C@H]1C(=O)N=C(N)N1C(=O)OCc1ccccc1", "values": [{"measurement": "ED50", "setting": "Mus musculus [3]", "value": "inactive"}, {"measurement": "ED50", "setting": "Mus musculus [4]", "value": "inactive"}]}, {"compound": "CC(C)[C@H]1C(=O)N=C(N)N1C(=O)OCc1ccccc1", "values": [{"measurement": "ED50", "setting": "Mus musculus [1]", "value": 51.9, "unit": "mg/kg"}, {"measurement": "ED50", "setting": "Mus musculus [13]", "value": "Activity"}]}, {"compound": "C[C@H]1C(=O)N=C(N)N1C(=O)OCc1ccccc1", "values": [{"measurement": "ED50", "setting": "Mus musculus [1]", "value": 171, "unit": "mg/kg"}, {"measurement": "ED50", "setting": "Mus musculus [4]", "value": "inactive"}]}, {"compound": "CSCC[C@H]1C(=O)N=C(N)N1C(=O)OCc1ccccc1", "values": [{"measurement": "ED50", "setting": "Mus musculus [3]", "value": "inactive"}, {"measurement": "ED50", "setting": "Mus musculus [4]", "value": "inactive"}]}, {"compound": "CCC[C@H]1C(=O)N=C(N)N1C(=O)OCc1ccccc1", "values": [{"measurement": "ED50", "setting": "Mus musculus [1]", "value": 53.3, "unit": "mg/kg"}, {"measurement": "ED50", "setting": "Mus musculus [2]", "value": 141, "unit": "mg/kg"}, {"measurement": "ED50", "setting": "Mus musculus [14]", "value": 141, "unit": "mg/kg"}, {"measurement": "PI", "setting": "[6]", "value": 1.3}, {"measurement": "PI", "setting": "[7]", "value": 2.3}, {"measurement": "TD50", "setting": "[12]", "value": 188, "unit": "mg/kg"}, {"measurement": "ED50", "setting": "Mus musculus [8]", "value": 80.2, "unit": "mg/kg"}]}, {"compound": "CCC[C@@H]1C(=O)N=C(N)N1C(=O)OCc1ccccc1", "values": [{"measurement": "ED50", "setting": "Mus musculus [3]", "value": "inactive"}, {"measurement": "ED50", "setting": "Mus musculus [2]", "value": 374, "unit": "mg/kg"}]}, {"compound": "C=CC[C@H]1C(=O)N=C(N)N1C(=O)OCc1ccccc1", "values": [{"measurement": "ED50", "setting": "Mus musculus [1]", "value": 53.3, "unit": "mg/kg"}, {"measurement": "ED50", "setting": "Mus musculus [2]", "value": 193, "unit": "mg/kg"}]}, {"compound": "CCCC[C@H]1C(=O)N=C(N)N1C(=O)OCc1ccccc1", "values": [{"measurement": "ED50", "setting": "Mus musculus [1]", "value": "> 1000", "unit": "mg/kg"}, {"measurement": "ED50", "setting": "Mus musculus [13]", "value": "Activity"}]}, {"compound": "NC1=NC(=O)[C@H](Cc2c[nH]c3ccccc23)N1C(=O)OCc1ccccc1", "values": [{"measurement": "ED50", "setting": "Mus musculus [3]", "value": "inactive"}, {"measurement": "ED50", "setting": "Mus musculus [15]", "value": "Activity"}]}]}
